Experimental data from ChEMBL document CHEMBL2016473, “Synthesis of new opioid derivatives with a propellane skeleton and their pharmacology. Part 2: Propellane derivatives with an amide side chain” (Bioorg Med Chem Lett, 2012).

Tests used:
[1] = target: Kappa-type opioid receptor (Cavia porcellus, UniProt P41144); assay: Displacement of [3H]U69593 from kappa opioid receptor in guinea pig cerebellum
Procedure, shortened: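 Competitive binding against [3H]U-69,593 as the kappa radioligand, on guinea pig cerebellum membranes. Run in duplicate, with results reported as Ki.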

[2] = Selectivity ratio of Ki for mouse mu opioid receptor to Ki for guinea pig kappa opioid receptor
[3] = target: Mu-type opioid receptor (Mus musculus, UniProt P42866); assay: Displacement of [3H]DAMGO from mu opioid receptor in mouse whole brain without cerebellum
Procedure, shortened: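 Competitive binding against [3H]DAMGO as the mu radioligand, on membranes from mouse whole brain with the cerebellum removed. Run in duplicate, with results reported as Ki.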

[4] = target: Delta-type opioid receptor (Mus musculus, UniProt P32300); assay: Displacement of [3H]DPDPE from delta opioid receptor in mouse whole brain without cerebellum
Procedure, shortened: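 Competitive binding against [3H]DPDPE as the delta radioligand, on membranes from mouse whole brain with the cerebellum removed. Run in duplicate, with results reported as Ki.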

[5] = Selectivity ratio of Ki for mouse delta opioid receptor to Ki for guinea pig kappa opioid receptor

Chain of Kappa-type opioid receptor (P41144 whole entry): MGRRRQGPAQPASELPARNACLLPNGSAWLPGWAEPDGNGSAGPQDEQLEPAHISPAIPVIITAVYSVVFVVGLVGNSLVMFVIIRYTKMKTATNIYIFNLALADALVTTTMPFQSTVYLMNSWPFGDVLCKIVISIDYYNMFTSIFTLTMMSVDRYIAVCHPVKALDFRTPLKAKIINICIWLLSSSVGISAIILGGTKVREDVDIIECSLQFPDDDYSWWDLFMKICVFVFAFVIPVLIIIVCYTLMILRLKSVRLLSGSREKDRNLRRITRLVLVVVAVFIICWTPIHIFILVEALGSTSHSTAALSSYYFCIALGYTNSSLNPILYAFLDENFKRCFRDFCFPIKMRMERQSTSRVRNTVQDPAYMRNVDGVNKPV
Chain of Mu-type opioid receptor (P42866 whole entry): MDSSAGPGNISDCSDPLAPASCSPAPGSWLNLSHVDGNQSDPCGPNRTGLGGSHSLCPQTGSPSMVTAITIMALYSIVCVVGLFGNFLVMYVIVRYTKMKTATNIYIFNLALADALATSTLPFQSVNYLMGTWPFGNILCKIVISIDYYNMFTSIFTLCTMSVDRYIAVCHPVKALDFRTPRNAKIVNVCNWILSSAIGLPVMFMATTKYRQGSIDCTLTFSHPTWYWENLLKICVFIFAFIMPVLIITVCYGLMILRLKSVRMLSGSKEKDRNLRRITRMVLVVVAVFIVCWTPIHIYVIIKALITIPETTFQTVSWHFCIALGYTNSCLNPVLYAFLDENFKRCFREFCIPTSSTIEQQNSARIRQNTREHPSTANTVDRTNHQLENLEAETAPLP
Chain of Delta-type opioid receptor (P32300 whole entry, looked up): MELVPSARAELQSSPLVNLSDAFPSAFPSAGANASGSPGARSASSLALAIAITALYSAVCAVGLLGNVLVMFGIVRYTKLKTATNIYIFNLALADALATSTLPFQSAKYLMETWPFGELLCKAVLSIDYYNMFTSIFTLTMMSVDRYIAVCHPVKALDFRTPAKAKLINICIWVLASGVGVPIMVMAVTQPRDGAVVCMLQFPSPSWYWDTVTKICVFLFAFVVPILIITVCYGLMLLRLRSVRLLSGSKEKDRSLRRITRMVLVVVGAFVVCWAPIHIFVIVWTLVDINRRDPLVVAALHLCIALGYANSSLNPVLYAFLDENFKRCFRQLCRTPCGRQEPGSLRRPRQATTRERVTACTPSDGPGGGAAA

| SMILES | Ki [1] | Ratio Ki [2] | Ki [3] | Ki [4] | Ratio Ki [5] |
| --- | --- | --- | --- | --- | --- |
| O=C(NCCc1ccccc1)[C@@H]1CCC23CCN(CC4CC4)CC2(Cc2ccc(O)cc23)C1 (stereo not given in full) | 169 nM | 0.32 | 54.1 nM | > 1000 nM |  |
| O=C(Nc1ccccc1)[C@@H]1CCC23CCN(CC4CC4)CC2(Cc2ccc(O)cc23)C1 (stereo not given in full) | 13.4 nM | 5.95 | 79.7 nM | 282 nM | 21 |
| CN(C(=O)CCc1ccccc1)[C@H]1CCC23Cc4ccc(O)cc4C2(CCN(CC2CC2)C3)C1 (stereo not given in full) | 7.1 nM | 0.17 | 1.23 nM | 44.3 nM | 6.24 |
| O=C(NCc1ccccc1)C1=CCC23CCN(CC4CC4)CC2(C1)Cc1ccc(O)cc13 (stereo not given) | 72.7 nM | 0.47 | 33.9 nM | 298 nM | 4.1 |
| O=C(NCc1ccccc1)[C@H]1CCC23CCN(CC4CC4)CC2(Cc2ccc(O)cc23)C1 (stereo not given in full) | > 1000 nM |  | 112 nM | > 1000 nM |  |
| O=C(Nc1ccccc1)[C@H]1CCC23CCN(CC4CC4)CC2(Cc2ccc(O)cc23)C1 (stereo not given in full) | 108 nM | 0.75 | 80.8 nM | 207 nM | 1.92 |
| CN(C(=O)CCc1ccccc1)[C@@H]1CCC23Cc4ccc(O)cc4C2(CCN(CC2CC2)C3)C1 (stereo not given in full) | 16.4 nM | 1.95 | 31.9 nM | 65.2 nM | 3.98 |
| CN(C(=O)/C=C/c1ccoc1)[C@H]1CCC23Cc4ccc(O)cc4C2(CCN(CC2CC2)C3)C1 (stereo not given in full) | 0.83 nM | 2.65 | 2.2 nM | 35 nM | 42.2 |
| O=C(NCCc1ccccc1)[C@H]1CCC23CCN(CC4CC4)CC2(Cc2ccc(O)cc23)C1 (stereo not given in full) | 641 nM | 0.71 | 453 nM | > 1000 nM |  |
| O=C(NCCc1ccccc1)C1=CCC23CCN(CC4CC4)CC2(C1)Cc1ccc(O)cc13 (stereo not given) | 253 nM | 0.14 | 35.9 nM | 412 nM | 1.63 |
| O=C(Nc1ccccc1)C1=CCC23CCN(CC4CC4)CC2(C1)Cc1ccc(O)cc13 (stereo not given) | 46.7 nM | 0.27 | 12.4 nM | 192 nM | 4.11 |
| O=C(NCc1ccccc1)[C@@H]1CCC23CCN(CC4CC4)CC2(Cc2ccc(O)cc23)C1 (stereo not given in full) | 19.2 nM | 5.52 | 106 nM | > 1000 nM |  |
| CN(C(=O)/C=C/c1ccoc1)[C@@H]1CCC23Cc4ccc(O)cc4C2(CCN(CC2CC2)C3)C1 (stereo not given in full) | 3.43 nM | 3.56 | 12.2 nM | 121 nM | 35.3 |
